Measurements as given in ChEMBL document CHEMBL4732199, “Potent and orally bioavailable CDK8 inhibitors: Design, synthesis, structure-activity relationship analysis and biological evaluation” (Eur J Med Chem, 2021).
Active and inactive are the calls of the source. The rule behind the calls is not given here.

Assays:
[1] = Volume of distribution at steady state in Sprague-Dawley rat at 5 mg/kg, iv measured up to 24 hrs by LC-MS/MS analysis; format: ADME, organism-based; conditions: in vivo, read-out: Vdss
[2] = system: Kasumi 1; test: Growth inhibition human Kasumi-1 cells after 72 hrs by resazurin or MTT assay; format: functional
Summary of the method: (§1)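 Tumour cell lines kept in RPMI-1640, DMEM or MEM with 10% FBS at 37 °C, 5% CO2, mycoplasma-free. Exposure lasted 72 h. Viability was read by MTT for adherent solid-tumour lines and by resazurin for suspension leukaemia lines. GI50 came from nonlinear regression, given as mean ± standard deviation of at least two replicates unless stated otherwise.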

[3] = Toxicity in BALB/c mouse assessed as increase in dead splenocytes at 70 mg/kg, po administered once daily for 7 days and measured on day 15 by flow cytometric analysis; format: organism-based; conditions: in vivo, 168 h, time 7 day
[4] = biological target: Glycogen synthase kinase-3 beta (Homo sapiens, UniProt P49841); test: Inhibition of human GSKbeta H350L mutant (2 to 3nd residues) using YRRAAVPPSPSLSRHSSPHQS(p) EDEEE as substrate incubated for 40 mins in presence of [gamma-33P]-ATP by scintillation counting method
Sequence of Glycogen synthase kinase-3 beta (P49841 whole entry): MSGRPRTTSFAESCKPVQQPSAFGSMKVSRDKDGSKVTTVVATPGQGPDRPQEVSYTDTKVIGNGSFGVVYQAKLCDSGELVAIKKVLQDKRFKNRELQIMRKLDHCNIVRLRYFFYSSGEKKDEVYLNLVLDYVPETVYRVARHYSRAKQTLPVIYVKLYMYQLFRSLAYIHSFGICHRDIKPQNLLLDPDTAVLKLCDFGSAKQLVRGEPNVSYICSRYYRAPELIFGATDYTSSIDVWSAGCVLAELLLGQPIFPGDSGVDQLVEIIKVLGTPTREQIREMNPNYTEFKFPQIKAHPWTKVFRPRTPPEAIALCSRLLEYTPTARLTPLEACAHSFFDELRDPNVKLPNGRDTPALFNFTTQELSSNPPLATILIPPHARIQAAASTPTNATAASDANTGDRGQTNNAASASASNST
Summary of the method: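 Outsourced radioisotope (HotSpot) kinase assay run by a contract lab, with ATP at the kinase's Km(ATP). The IC50 was converted to an apparent Ki by the Cheng-Prusoff equation, Ki = IC50/(1+[ATP]/Km(ATP)), using the experimentally determined Km(ATP).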

[5] = Growth inhibition human PL-21 cells after 72 hrs by resazurin or MTT assay; format: functional, PL21; summary of the method: as §1
[6] = system: MV4-11; test: Growth inhibition of human MV4-11 cells after 72 hrs by resazurin staining based assay; format: functional
Summary of the method: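 MV4-11 leukaemia cells grown in medium with 10% FBS at 37 °C, 5% CO2. Growth was read by a 72-h resazurin viability assay. GI50 was obtained by nonlinear regression and reported as mean ± standard deviation of at least two replicates.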

[7] = Half life in Sprague-Dawley rat at 5 mg/kg, iv measured up to 24 hrs by LC-MS/MS analysis; format: ADME, organism-based; conditions: in vivo
[8] = Cmax in Sprague-Dawley rat at 5 mg/kg, iv measured up to 24 hrs by LC-MS/MS analysis; format: ADME, organism-based; design: route intravenous, dose 5 mg/kg, time <=24; conditions: in vivo
[9] = Clearance in Sprague-Dawley rat at 5 mg/kg, iv measured up to 24 hrs by LC-MS/MS analysis; format: ADME, organism-based; conditions: in vivo
[10] = Effect on total STAT1 level in human MV4-11 cells at 1 to 5 times of GI50 concentration after 2 hrs by Western blot analysis; format: ADME, cell-based; conditions: mv4-11, 2 h
[11] = biological target: CDK8/Cyclin C (Homo sapiens, UniProt P49336); test: Inhibition of CDK8/cyclin C (unknown origin) using RBER-IRStide as substrate incubated for 60 mins in presence of [gamma33P]ATP by scintillation counting method; format: protein-complex assay
Sequence of CDK8/Cyclin C (P49336 whole entry): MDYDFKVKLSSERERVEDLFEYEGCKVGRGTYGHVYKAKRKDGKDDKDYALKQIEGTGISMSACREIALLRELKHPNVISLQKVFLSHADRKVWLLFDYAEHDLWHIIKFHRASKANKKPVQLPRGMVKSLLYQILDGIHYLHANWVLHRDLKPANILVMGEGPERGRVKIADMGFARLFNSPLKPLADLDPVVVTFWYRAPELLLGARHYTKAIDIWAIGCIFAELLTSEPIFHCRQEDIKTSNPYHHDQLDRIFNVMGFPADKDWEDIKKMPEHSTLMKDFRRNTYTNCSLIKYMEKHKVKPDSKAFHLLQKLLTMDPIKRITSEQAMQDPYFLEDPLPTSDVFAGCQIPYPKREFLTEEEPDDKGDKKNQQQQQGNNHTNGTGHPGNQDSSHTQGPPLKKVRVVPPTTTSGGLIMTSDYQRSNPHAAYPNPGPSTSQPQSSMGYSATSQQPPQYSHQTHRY
Sequence of CDK8/Cyclin C (P24863 whole entry, further chain): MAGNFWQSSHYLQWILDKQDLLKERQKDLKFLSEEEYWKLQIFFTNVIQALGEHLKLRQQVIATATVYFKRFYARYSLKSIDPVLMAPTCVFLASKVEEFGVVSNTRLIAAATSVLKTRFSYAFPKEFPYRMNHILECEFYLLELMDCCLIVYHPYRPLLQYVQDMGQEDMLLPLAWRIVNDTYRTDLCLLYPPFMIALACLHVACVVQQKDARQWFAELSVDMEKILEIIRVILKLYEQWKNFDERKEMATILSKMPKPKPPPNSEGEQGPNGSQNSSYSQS

[12] = biological target: CDK7/Cyclin H/MNAT1 (Homo sapiens) (UniProt P51946+P50613+P51948); test: Inhibition of CDK7/cyclin H/MNAT1 (unknown origin) at 1 uM; format: protein-complex assay
Summary of the method: (§2)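 Residual activity of each kinase with compound at 1 µM, measured in a contracted radioisotope-based kinase profiling assay and expressed as % kinase activity remaining.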

[13] = biological target: Cyclin-dependent kinase 5/CDK5 activator 1 (Homo sapiens) (UniProt Q00535+Q15078); test: Inhibition of CDK5/p25 (unknown origin) at 1 uM; format: protein-complex assay; summary of the method: as §2
Sequence of Cyclin-dependent kinase 5/CDK5 activator 1 (Homo sapiens) (Q00535 whole entry): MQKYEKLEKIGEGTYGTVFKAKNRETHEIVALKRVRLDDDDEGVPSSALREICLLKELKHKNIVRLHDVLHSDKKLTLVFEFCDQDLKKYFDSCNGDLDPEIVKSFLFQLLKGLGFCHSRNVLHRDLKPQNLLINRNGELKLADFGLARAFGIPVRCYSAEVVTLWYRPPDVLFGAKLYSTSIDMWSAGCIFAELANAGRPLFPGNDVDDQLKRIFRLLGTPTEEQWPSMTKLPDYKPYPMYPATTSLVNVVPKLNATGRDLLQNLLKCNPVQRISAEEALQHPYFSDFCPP
Sequence of Cyclin-dependent kinase 5/CDK5 activator 1 (Homo sapiens) (Q15078 99-307 partner limits assumed): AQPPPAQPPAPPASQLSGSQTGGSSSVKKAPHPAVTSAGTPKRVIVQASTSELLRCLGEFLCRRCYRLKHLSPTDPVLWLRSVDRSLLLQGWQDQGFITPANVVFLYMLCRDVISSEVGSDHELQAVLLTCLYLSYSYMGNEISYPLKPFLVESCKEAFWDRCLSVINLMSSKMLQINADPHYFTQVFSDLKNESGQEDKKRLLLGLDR

[14] = Inhibition of CYP4501A in human liver microsomes using ethoxyresorufin O-deethylation as substrate by LC-MS/MS analysis
[15] = biological target: CDK9/cyclin T1 (Homo sapiens, UniProt P50750); test: Inhibition of CDK9/Cyclin T1 (unknown origin); format: protein-complex assay
Sequence of CDK9/cyclin T1 (O60563 whole entry): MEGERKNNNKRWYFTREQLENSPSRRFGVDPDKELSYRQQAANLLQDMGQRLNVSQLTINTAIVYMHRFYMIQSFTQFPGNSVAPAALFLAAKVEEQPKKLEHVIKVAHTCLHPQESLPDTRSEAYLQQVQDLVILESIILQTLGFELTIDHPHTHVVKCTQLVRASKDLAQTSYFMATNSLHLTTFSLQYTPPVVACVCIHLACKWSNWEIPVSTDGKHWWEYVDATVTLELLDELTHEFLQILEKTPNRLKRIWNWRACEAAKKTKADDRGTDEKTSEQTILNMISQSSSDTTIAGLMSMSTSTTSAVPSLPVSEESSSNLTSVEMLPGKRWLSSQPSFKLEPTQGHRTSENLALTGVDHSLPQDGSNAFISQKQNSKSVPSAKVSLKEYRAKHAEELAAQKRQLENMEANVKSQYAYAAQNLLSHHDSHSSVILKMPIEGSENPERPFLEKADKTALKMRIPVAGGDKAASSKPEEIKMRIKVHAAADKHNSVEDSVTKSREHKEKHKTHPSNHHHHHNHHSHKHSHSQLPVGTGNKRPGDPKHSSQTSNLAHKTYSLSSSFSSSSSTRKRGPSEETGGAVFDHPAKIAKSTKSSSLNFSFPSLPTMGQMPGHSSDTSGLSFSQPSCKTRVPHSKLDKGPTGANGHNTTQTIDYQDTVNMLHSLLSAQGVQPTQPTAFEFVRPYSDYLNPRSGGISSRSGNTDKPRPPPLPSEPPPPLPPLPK
Sequence of CDK9/cyclin T1 (P50750 whole entry): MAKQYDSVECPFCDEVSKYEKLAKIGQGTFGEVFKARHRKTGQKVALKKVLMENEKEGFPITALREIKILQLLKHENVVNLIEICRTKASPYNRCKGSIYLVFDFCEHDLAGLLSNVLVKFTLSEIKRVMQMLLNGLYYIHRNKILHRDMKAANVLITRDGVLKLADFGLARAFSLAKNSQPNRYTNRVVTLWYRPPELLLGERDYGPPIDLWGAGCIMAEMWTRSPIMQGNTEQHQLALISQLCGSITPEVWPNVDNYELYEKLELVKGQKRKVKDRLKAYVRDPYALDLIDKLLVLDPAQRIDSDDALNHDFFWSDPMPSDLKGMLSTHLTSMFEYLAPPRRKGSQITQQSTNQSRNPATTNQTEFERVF
Summary of the method: (§3)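 IC50 measured in a contracted radiometric kinase assay with ATP at the experimentally determined Km(ATP) of each kinase. Apparent Ki was derived by Cheng-Prusoff: Ki = IC50/(1+[ATP]/Km(ATP)).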

[16] = biological target: CDK2/Cyclin A2 (Homo sapiens) (UniProt P24941+P20248); test: Inhibition of CDK2/cyclin-A (unknown origin) at 1 uM; format: protein-complex assay; summary of the method: as §2
[17] = biological target: Cyclin-Y/Cyclin-dependent kinase 16 (Homo sapiens) (UniProt Q00536+Q8ND76); test: Inhibition of CDK16/Cyclin Y (unknown origin) at 1 uM; format: protein-complex assay; summary of the method: as §2
[18] = biological target: Cyclin-dependent kinase 4/cyclin D1 (Homo sapiens) (UniProt P11802+P24385); test: Inhibition of CDK4/cyclin-D1 (unknown origin) at 1 uM; format: protein-complex assay; summary of the method: as §2
[19] = system: Glycogen synthase kinase-3 alpha (Homo sapiens), P49840 [UNDEFINED MUTATION]; test: Inhibition of human GSKalpha S449A mutant (2 to 3nd residues) at 1 uM using YRRAAVPPSPSLSRHSSPHQS(p) EDEEE as substrate incubated for 40 mins in presence of [gamma-33P]-ATP by scintillation counting method relative to control
Sequence of Glycogen synthase kinase-3 alpha (Homo sapiens), P49840 [UNDEFINED MUTATION] (P49840 whole entry, looked up, stated change not applied): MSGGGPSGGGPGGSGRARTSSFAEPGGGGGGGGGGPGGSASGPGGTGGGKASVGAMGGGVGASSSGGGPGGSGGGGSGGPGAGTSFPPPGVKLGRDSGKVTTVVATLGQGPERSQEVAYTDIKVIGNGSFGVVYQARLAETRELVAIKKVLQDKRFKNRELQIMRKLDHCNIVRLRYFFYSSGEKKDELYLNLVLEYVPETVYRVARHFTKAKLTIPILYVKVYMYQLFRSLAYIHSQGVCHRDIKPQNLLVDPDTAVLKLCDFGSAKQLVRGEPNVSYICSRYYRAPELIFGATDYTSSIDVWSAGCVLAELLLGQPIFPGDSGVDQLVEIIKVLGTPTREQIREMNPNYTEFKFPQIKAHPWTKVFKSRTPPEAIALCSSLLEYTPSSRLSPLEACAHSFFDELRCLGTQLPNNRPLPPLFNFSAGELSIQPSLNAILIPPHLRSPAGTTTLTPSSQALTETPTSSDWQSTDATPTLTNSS
Summary of the method: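 Single-point screen of residual kinase activity (%) at 1 µM compound. Run as a contract radiometric [γ-33P]-ATP kinase assay, either the KinaseProfiler service or the HotSpot assay. ATP was set at the experimentally determined Km(ATP) of each kinase.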

[20] = biological target: Cyclin-dependent kinase 1/cyclin B1 (Homo sapiens, UniProt P06493); test: Inhibition of CDK1/cyclin-B (unknown origin); format: protein-complex assay; summary of the method: as §3
Sequence of Cyclin-dependent kinase 1/cyclin B1 (P06493 whole entry): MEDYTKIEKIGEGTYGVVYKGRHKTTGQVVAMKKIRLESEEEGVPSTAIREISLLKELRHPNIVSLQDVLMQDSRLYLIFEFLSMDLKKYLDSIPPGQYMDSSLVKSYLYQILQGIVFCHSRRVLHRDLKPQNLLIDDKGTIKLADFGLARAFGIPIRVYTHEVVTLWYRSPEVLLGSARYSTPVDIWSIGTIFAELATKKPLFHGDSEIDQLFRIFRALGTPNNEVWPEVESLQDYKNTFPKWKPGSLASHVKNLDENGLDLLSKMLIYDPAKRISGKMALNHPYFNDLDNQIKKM
Sequence of Cyclin-dependent kinase 1/cyclin B1 (P14635 whole entry, further chain): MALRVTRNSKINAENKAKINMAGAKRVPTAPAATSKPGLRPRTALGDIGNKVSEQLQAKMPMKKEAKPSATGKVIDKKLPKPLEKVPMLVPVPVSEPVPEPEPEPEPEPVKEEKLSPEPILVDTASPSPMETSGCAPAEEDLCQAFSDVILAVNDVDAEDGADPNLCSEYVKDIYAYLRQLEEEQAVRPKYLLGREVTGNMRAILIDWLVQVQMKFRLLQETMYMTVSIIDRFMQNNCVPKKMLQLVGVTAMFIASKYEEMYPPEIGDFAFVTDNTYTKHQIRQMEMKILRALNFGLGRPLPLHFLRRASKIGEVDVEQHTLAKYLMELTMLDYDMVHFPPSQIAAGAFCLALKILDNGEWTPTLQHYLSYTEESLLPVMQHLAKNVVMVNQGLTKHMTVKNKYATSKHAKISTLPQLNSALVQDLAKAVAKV

[21] = AUC in BALB/c mouse at 10 mg/kg, po measured up to 24 hrs by LC-MS/MS analysis; conditions: in vivo
[22] = biological target: CDK9/cyclin T1 (Homo sapiens) (UniProt O60563+P50750); test: Inhibition of CDK9/Cyclin T1 (unknown origin) at 1 uM relative to control; format: protein-complex assay; summary of the method: as §2
[23] = Toxicity in BALB/c mouse assessed as increase in body weight at 70 mg/kg, po administered once daily for 7 days and measured on day 15 relative to control; format: organism-based; conditions: in vivo, 168 h, time 7 day
[24] = Toxicity in BALB/c mouse assessed as loss of ground substance at 70 mg/kg, po administered once daily for 7 days and measured on day 15; format: organism-based; conditions: in vivo, 168 h, time 7 day
[25] = Tmax in BALB/c mouse at 2 mg/kg, iv measured up to 24 hrs by LC-MS/MS analysis; conditions: in vivo
[26] = biological target: CDK6/cyclin D3 (Homo sapiens) (UniProt P30281+Q00534); test: Inhibition of CDK6/cyclin-D3 (unknown origin) at 1 uM; format: protein-complex assay; summary of the method: as §2
[27] = Oral bioavailability in BALB/c mouse at 10 mg/kg measured up to 24 hrs by LC-MS/MS analysis; conditions: in vivo
[28] = biological target: Cyclin-dependent kinase 14/Cyclin-Y (Homo sapiens) (UniProt O94921+Q8ND76); test: Inhibition of CDK14/Cyclin Y (unknown origin) at 1 uM; format: protein-complex assay; summary of the method: as §2
[29] = biological target: Cyclin-dependent kinase 1/cyclin B1 (Homo sapiens) (UniProt P06493+P14635); test: Inhibition of CDK1/cyclin-B (unknown origin) at 1 uM relative to control; format: protein-complex assay; summary of the method: as §2
Sequence of Cyclin-dependent kinase 1/cyclin B1 (Homo sapiens) (P06493 whole entry, looked up): as the sequence (P06493 whole entry) above
Sequence of Cyclin-dependent kinase 1/cyclin B1 (Homo sapiens) (P14635 whole entry, looked up): as the sequence (P14635 whole entry, further chain) above

[30] = Clearance in BALB/c mouse at 2 mg/kg, iv measured up to 24 hrs by LC-MS/MS analysis; conditions: in vivo

Row | SMILES | Vd [1] [L/kg] | GI50 [2] [µM] | Activity [3] | Ki [4] [µM] | GI50 [5] [µM] | GI50 [6] [µM] | half-life [7] [min] | Cmax [8] [µM] | clearance [9] [mL/min/kg] | Activity [10] | Ki [11] [µM] | further results
1 | Cn1cc(-c2ccc(-c3cncc(Cl)c3N3CCC4(CCNC4=O)CC3)cc2)cn1 | 1.38 | 37 | Non-Toxic | 0.345 | 13.8 | 0.03 | 64.8 | 10.6 | 20 | Non-Toxic | 0.009 | –
2 | O=C1NCCC12CCN(c1c(Cl)cncc1-c1cc3ccccc3o1)CC2 | 1.11 | > 50 | Non-Toxic | 0.004 | 25.4 | 0.36 | 54 | 14.4 | 23.2 | Non-Toxic | 0.014 | inhibition [12]: inactive; inhibition [13]: inactive; IC50 [14]: 7.7 µM; Ki [15]: 1.77 µM; inhibition [16]: inactive; inhibition [17]: inactive; inhibition [18]: inactive; inhibition [19]: > 50%; Ki [20]: 1.89 µM; AUC at 24 h [21]: 2.3 µM·h; inhibition [22]: > 50%; Activity [23]: 12%; Activity [24]: Toxic; Tmax [25]: 2.4 min; inhibition [26]: inactive; bioavailability [27]: 33%; inhibition [28]: inactive; inhibition [29]: > 50%; clearance [30]: 63 mL/min/kg
